Compound activity as filed in PubChem.
Rows were chosen to be rich in hits. Some 3.6% of all compounds tested hit in one or more screens of this group.
HSF1 activator: increases HSF-1 driven luciferase reporter signal; 1.7% of 300,000 active; activation, % at 9 µM; NIH3T3-HGL HSF-1 luciferase reporter, MG132, 8 h; 100% = twice DMSO control signal;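 active = mean replicate activation of at least 50% with a set share of replicates each reaching 50%; inconclusive = only one of those two conditions met; inactive = mean below 50% and too few replicates reaching it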
Wnt bcat act: activates Wnt/beta-catenin signaling in a reporter cell assay. activator, plate reader. activation, % at 9.35 µM. 1.2% of 300,000 active; in the data active = activation above about 30%, passing the limit was not always enough; inconclusive = no clear call, values can overlap the other calls
SR-BI DiI-HDL act: enhances SR-BI lipid uptake from DiI-HDL; AID 504775; CHO ldlA[mSR-BI] cells, DiI-HDL uptake fluorescence, 3 h; 100 = double the neutral-control signal; activation, % at 12.5 µM; 0.096% of 320,000 active;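 active = mean replicate activation of at least 60% and every replicate at or above 60%; inconclusive = mean or all-replicate condition met, but not both; inactive = mean below 60% and not all replicates reaching 60%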
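Test system: SR-BI-overexpressing, LDLR-lacking CHO cells; Medium: Ham's F12 with 0.5% BSA, HEPES 25 mM, pH 7.4; Schedule: 3 h, 37 °C; Technique: bottom-read fluorescence, 550/595 nm.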
MITF act: activators of MITF-driven TRPM1 promoter activity in SK-MEL-5 cells; SK-MEL-5 TRPM1-promoter luciferase, 24 h; % of positive control, neutral wells = 0; 0.75% of 300,000 active; activation, % at 12.5 µM; AID 588334;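 active = mean activation of at least 80% with every replicate also reaching 80%; inconclusive = mean reaches 80% but some replicate falls short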
SR-BI DiI inh: blocks mouse SR-BI lipid uptake from DiI-HDL. Q61009. 0.96% of 320,000 active. inhibition, % at 12.5 µM. ldlA[mSR-BI] CHO cells, DiI-HDL uptake fluorescence, 3 h;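 active = mean replicate inhibition of at least 70% and a set share of replicates each scoring 70 or more; inconclusive = meets just one of the two criteria; inactive = fails both criteria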
Target sequence (Q61009 whole entry, looked up): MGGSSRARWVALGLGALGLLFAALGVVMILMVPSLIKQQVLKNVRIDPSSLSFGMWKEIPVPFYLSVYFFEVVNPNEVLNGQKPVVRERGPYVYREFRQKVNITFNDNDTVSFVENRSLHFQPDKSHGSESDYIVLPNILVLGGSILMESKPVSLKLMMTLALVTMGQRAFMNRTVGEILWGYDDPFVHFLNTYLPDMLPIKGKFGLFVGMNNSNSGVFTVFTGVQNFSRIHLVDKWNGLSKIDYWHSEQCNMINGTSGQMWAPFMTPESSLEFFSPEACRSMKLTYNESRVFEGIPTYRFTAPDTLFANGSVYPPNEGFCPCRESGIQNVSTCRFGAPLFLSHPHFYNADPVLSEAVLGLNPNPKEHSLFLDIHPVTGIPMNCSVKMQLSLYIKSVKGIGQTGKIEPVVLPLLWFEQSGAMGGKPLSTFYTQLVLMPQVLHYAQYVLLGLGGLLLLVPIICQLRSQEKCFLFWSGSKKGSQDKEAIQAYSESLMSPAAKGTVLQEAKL
Hits are given with their value; – = inactive; ? = inconclusive; · = no result shown.

SMILES	HSF1 activator	Wnt bcat act	SR-BI DiI-HDL act	MITF act	SR-BI DiI inh
COc1ccccc1C(=O)Nc1nnc(SCC(=O)NCC2CCCO2)s1 (stereo not given)	–	34	–	?	–
COc1cccc2oc3ccc(C#Cc4ccccn4)cc3c(=O)c12	61	40	–	–	–
Cc1ccc(NC(=O)C(=Cc2ccc(C(=O)O)cc2)C(=O)Nc2ccc(C)cc2C)c(C)c1	555.3	·	·	–	·
CC(=O)Nc1ccc(N=NN2CCOCC2)cc1	–	–	–	–	–
COc1ncnc2c1ncn2CCCNCc1ccccn1	·	–	·	·	·
CCCN1CCCCC(NC(=O)c2ccc(Cl)cc2Cl)C1=O (stereo not given)	·	–	·	·	·
CN(C)S(=O)(=O)c1ccc2nc(NC(=O)c3cccs3)sc2c1	–	·	–	–	–
CCc1nc2ccc(C(=O)Nc3ccc(NC(C)=O)cc3)cc2nc1CC	–	–	–	–	83
CC(=O)Nc1c(Cl)c2c(c(Cl)c1Br)-c1ccc(Cl)cc1C2	·	–	–	–	–
C[C@@]12C(=O)OC(=O)[C@]1(C)C1CCC2O1	·	–	–	–	88.9
CS(=O)(=O)NN1C(=O)c2ccccc2NC1c1cc2ccccc2nc1Cl (stereo not given)	–	52.1	–	–	–
O=C(Cn1c(NCCO)nc2ccccc21)c1ccco1	–	–	61.4	–	–
Cc1cc2oc(=O)cc(-c3ccccc3)c2c(C)c1-c1ccc(C#N)cc1	·	–	–	–	82
O=c1/c(=C/c2ccccc2)sc2nnc(-c3cccs3)n12	64	–	·	·	·
COc1cccc(-c2nc3ccccc3s2)c1O	90.4	?	–	–	–
CC1CCCN(C(=O)CSc2nc3ccccc3o2)C1 (stereo not given)	–	?	–	·	–
CCOC(=O)c1c(C)[nH]c(C(=O)CSc2ccccc2)c1C	58.8	·	–	–	–
COc1ccc(/C=N/Nc2nnc(C)n2N)cc1OC(C)=O	79.6	–	–	·	–
Cc1ccc(OC(=O)c2ccc(Cl)c([N+](=O)[O-])c2)cn1	–	–	–	–	–
O=C(COc1ccccc1Cl)Nc1ccc2c(c1)OCO2	–	–	·	121.1	·
Nc1nccc(SCc2ccccc2)n1	·	–	–	–	–
OCC1COC(c2ccccc2)=N1 (stereo not given)	·	–	·	·	·
Fc1ccc(CSc2nnc(-c3cccs3)o2)cc1	–	–	–	–	–
CCN(CC)S(=O)(=O)c1cc(C(=O)NC2=NCCS2)ccc1Cl	–	·	–	–	74
CCCCN1C(=O)C(=O)N(CC(=O)N2CCN(c3ccccc3)CC2)C1=O	–	–	–	–	–
SMILES	HSF1 activator	Wnt bcat act	SR-BI DiI-HDL act	MITF act	SR-BI DiI inh
O=C(CC12CC3CC(CC(C3)C1)C2)NCc1ccc(F)cc1	–	–	–	–	83.4
COc1ccc(-c2[nH]ncc2CN2CCC(c3ccncc3)CC2)cc1F	–	–	–	–	–
COc1cccc2[nH]c3c(N4CCC(C)CC4)ncnc3c12	–	–	–	–	–
C(=N\Nc1nc2ccccc2[nH]1)/c1ccc2c(c1)OCO2	491.7	–	–	116.5	–
COc1ccc2c(COC(=O)c3n[nH]c4ccccc34)cc(=O)oc2c1	63	–	–	·	–
COc1ccc(NC(=O)N2CCN(c3nc4ccccc4n3C(C)C)CC2)cc1	–	–	–	–	81
CCc1cc(SC#N)cc(C)c1NC(=O)CCl	113	–	–	–	–
COc1cc(CN2C[C@@H](CO)O[C@@H](n3cnc4c(N5CCN(C)CC5)ncnc43)C2)cc(OC)c1OC	·	–	·	·	·
Cc1ccc(-c2cnn(-c3cccc(C(F)(F)F)c3)c2N)cc1	53	·	–	·	–
O=C1c2ccccc2NC(c2cccc(O)c2)N1Cc1ccco1 (stereo not given)	–	–	–	–	–
CCN1C(=O)/C(=C2/Sc3ccccc3N2CC)S/C1=N\c1ncn[nH]1	–	–	–	–	73.7
O=C(NCC(c1cccs1)N1CCOCC1)c1cc(=O)[nH]c2ccccc12 (stereo not given)	–	–	–	–	–
CCN(CC)C(=O)Cn1cc(C(=O)C(=O)Nc2ccc3c(c2)OCCO3)c2ccccc21	–	–	–	82	77
Brc1ccc2c(c1)C(c1cccnc1)=NNC(c1cccs1)=N2	64	·	–	–	–
CCS(=O)(=O)NC(C)C(c1cccs1)N1CCN(c2ccc(OC)cc2)CC1 (stereo not given)	–	–	–	–	–
Cc1noc2ncnc(N3CCCC3)c12	–	–	–	–	–
Cc1c(-c2ccccc2)nnn1-c1ccc(F)c(Cl)c1	·	–	·	·	·
COc1cc(/C=N/NC(=O)c2cccc(NC(=O)c3ccccc3C)c2)ccc1O	–	–	·	–	·
CCOC(=O)[C@H]1[C@H]2COc3ccc(Br)cc3[C@H]2N2C(=O)CN(Cc3ccc(Cl)cc3)C(=O)[C@@]12C	·	–	–	–	–
CC(=O)c1cccc(NC(=S)NC(=O)c2ccccc2)c1	54.5	·	–	?	–
Cc1cccc(Cn2cc(SCC(=O)Nc3nccs3)c3ccccc32)c1	–	40.8	–	–	–
CCOc1cc(/C=N/NC(=O)CN2CCCCC2)ccc1OCc1ccc(Cl)cc1	58	–	–	–	–
Cc1cc(C)nc(NC(=NCCc2c[nH]c3ccccc23)NC(=O)c2ccco2)n1	–	–	–	–	71
COCOc1cc(O)c(C(=O)/C=C/c2ccccc2)c(OCOC)c1	155	–	–	–	–
CC(C)(C)S(=O)(=O)N1C[C@H]2CC(=O)C=C2[C@@H]1CCO	·	–	·	·	·
O=C(N/N=C/c1cccc(F)c1)c1ccc(Cl)cc1	–	–	–	96	–
CCOc1ccc(-c2cc3cc(OC)c(OC)cc3c(C)n2)cc1	–	–	–	–	73.8
CCOC(=O)C1=C(O)/C(=C/c2cn(CC(=O)N3CCCC3)c3ccccc23)SC1=Nc1ccccc1	–	·	–	·	70
